The source made the active and inactive calls. No cut-off for these calls is given here.

The target in one assay is Ephrin type-B receptor 2 (Homo sapiens, UniProt P29323). In words: Inhibition of EphB2 (unknown origin) ACT labeling site by KiNativ Profiling analysis.
In assay [1] the target is Serine/threonine-protein kinase tousled-like 2 (Homo sapiens) (UniProt Q86UE8). In words: Inhibition of TLK2 Lys1 labeling site in human A-375 cells at 0.05 uM by KiNativ Profiling analysis relative to control. The assay is classed as cell-based.
The target in assay [2] is Serine/threonine-protein kinase SMG1 (Homo sapiens) (UniProt Q96Q15). In words: Inhibition of SMG1 ATP labeling site harbouring SYPYLFKGLEDLHLDER in human A-375 cells at 0.05 uM by KiNativ Profiling analysis relative to control. The assay is classed as cell-based.
Assay [3] deals with Protein kinase C alpha type (Homo sapiens) (UniProt P17252). In words: Inhibition of PKCa Lys2 labeling site in human A-375 cells at 0.5 uM by KiNativ Profiling analysis relative to control. The class given is cell-based.
The target of assay [4] is Serine/threonine-protein kinase MARK2 (Homo sapiens) (UniProt Q7KZI7). In words: Inhibition of MARK2 Lys1 labeling site in human A-375 cells at 0.05 uM by KiNativ Profiling analysis relative to control. The class given is cell-based.
Assay [5] deals with Serine/threonine-protein kinase WNK2 (Homo sapiens) (UniProt Q9Y3S1). As to the kind of experiment: Inhibition of Wnk2 ATP Loop labeling site in human A-375 cells at 0.5 uM by KiNativ Profiling analysis relative to control. The assay is classed as cell-based.
The target in assay [6] is Tyrosine-protein kinase ABL2 (Homo sapiens, UniProt P42684). In words: Inhibition of ARG Lys1 labeling site in human A-375 cells at 5 uM by KiNativ Profiling analysis relative to control. The class given is cell-based. The gist of the method:
(§1)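 Intact A375 melanoma cells were treated with compound at 5 or 0.5 μM, then lysed. Lysate kinases were labeled with a lysine-reactive ATP or ADP-biotin probe (KiNativ). Inhibition is read as protection of each kinase labeling site from probe labeling.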

The target in assay [7] is Cyclin-dependent kinase 17 (Homo sapiens) (UniProt Q00537). In words: Inhibition of PCTAIRE2 Lys1 labeling site harbouring SKLTENLVALKEIR in human A-375 cells at 5 uM by KiNativ Profiling analysis relative to control. The assay is classed as cell-based.
Assay [8] deals with RAC-gamma serine/threonine-protein kinase (Homo sapiens) (UniProt Q9Y243). As to the kind of experiment: Inhibition of AKT3 ATP Loop labeling site in human A-375 cells at 0.5 uM by KiNativ Profiling analysis relative to control. The assay is classed as cell-based. The gist of the method:
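Live A375 melanoma cells were treated with compound at 5 or 0.5 μM, then lysed. The lysates were labeled with a lysine-reactive ATP or ADP-biotin probe. Kinase protection from probe labeling was measured by KiNativ.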

Assay [9] concerns the target Mitogen-activated protein kinase 14 (Homo sapiens, UniProt Q16539). As to the kind of experiment: Inhibition of p38 alpha Lys2 labeling site in human A-375 cells at 0.05 uM by KiNativ Profiling analysis relative to control. The class given is cell-based.
The target of assay [10] is Serine/threonine-protein kinase PLK1 (Homo sapiens) (UniProt P53350). As to the kind of experiment: Inhibition of PLK1 Lys1 labeling site in human A-375 cells at 5 uM by KiNativ Profiling analysis relative to control. The assay is classed as cell-based.
In assay [11] the target is Serine/threonine-protein kinase 38 (Homo sapiens) (UniProt Q15208). As to the kind of experiment: Inhibition of NDR1 Lys2 labeling site in human A-375 cells at 0.5 uM by KiNativ Profiling analysis relative to control. The class given is cell-based.
Assay [12] deals with T1, Scaffold protein ILK (Homo sapiens) (UniProt Q13418).
T1 sequence (whole entry): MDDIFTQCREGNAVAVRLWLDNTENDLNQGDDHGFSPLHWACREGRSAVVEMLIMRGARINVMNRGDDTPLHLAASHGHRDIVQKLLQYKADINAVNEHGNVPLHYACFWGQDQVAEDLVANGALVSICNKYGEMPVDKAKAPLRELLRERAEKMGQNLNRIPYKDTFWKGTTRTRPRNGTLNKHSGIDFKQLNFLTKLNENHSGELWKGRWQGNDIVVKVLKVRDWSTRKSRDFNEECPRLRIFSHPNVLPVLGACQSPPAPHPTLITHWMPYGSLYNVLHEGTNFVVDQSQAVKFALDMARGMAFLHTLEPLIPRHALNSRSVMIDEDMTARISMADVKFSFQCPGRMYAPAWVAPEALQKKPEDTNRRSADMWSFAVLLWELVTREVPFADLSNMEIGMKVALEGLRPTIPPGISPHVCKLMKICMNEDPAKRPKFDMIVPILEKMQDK
As to the kind of experiment: Inhibition of ILK Lys1 labeling site in human A-375 cells at 0.5 uM by KiNativ Profiling analysis relative to control. The class given is cell-based.

The target of assay [13] is Dual specificity mitogen-activated protein kinase kinase 1 (Homo sapiens) (UniProt Q02750). In words: Inhibition of MAP2K1 Lys2 labeling site harbouring DVKPSNILVNSR in human A-375 cells at 0.05 uM by KiNativ Profiling analysis relative to control. The assay is classed as cell-based.
The target of assay [14] is Calcium/calmodulin-dependent protein kinase type 1 (Homo sapiens) (UniProt Q14012). As to the kind of experiment: Inhibition of CaMK1a Lys1 labeling site in human A-375 cells at 0.5 uM by KiNativ Profiling analysis relative to control. The assay is classed as cell-based. The procedure, abridged: as §1
Assay [15] addresses Calcium/calmodulin-dependent protein kinase type II subunit gamma (Homo sapiens) (UniProt Q13555). In words: Inhibition of CaMK2g Lys1 labeling site harbouring KTSTQEYAAKIINTKK in human A-375 cells at 0.05 uM by KiNativ Profiling analysis relative to control. The assay is classed as cell-based.
Assay [16] has as its target Ribosomal protein S6 kinase alpha-1 (Homo sapiens) (UniProt Q15418). In words: Inhibition of RSK1 Protein Kinase Domain in human A-375 cells at 0.5 uM by KiNativ Profiling analysis relative to control. The assay is classed as cell-based. The procedure, abridged: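 Live A375 melanoma cells treated with compound at 5 or 0.5 μM, then lysed. Lysate kinases were labeled with a lysine-reactive ATP or ADP-biotin probe. Inhibition was read as protection of labeling sites from the probe.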

Assay [17] addresses Serine/threonine-protein kinase WNK3 (Homo sapiens) (UniProt Q9BYP7). In words: Inhibition of Wnk3 Lys2 labeling site in human A-375 cells at 0.05 uM by KiNativ Profiling analysis relative to control. The class given is cell-based.
The next assay concerns GEN2.2. In words: Inhibition of CL097 induced IKKalpha/beta phosphorylation level in human GEN2.2 cells at 1 uM preincubated with compound for 1 hr followed by CL097 stimulation and measured after 30 mins by Western blot analysis. The assay is classed as functional, cell-based. A general note: In western blotting, separated proteins are transferred to a membrane and probed.

Assay [18] addresses T2, Tyrosine-protein kinase CSK (Homo sapiens, UniProt P41240). In words: Inhibition of CSK ACT labeling site harbouring VSDFGLTKEASSTQDTGKLPVKWTAPEALR in human Huh-7 cell lysate at 1 uM by KiNativ Profiling analysis relative to control. The assay is classed as subcellular.
The target of assay [19] is T2, Tyrosine-protein kinase CSK. In words: Inhibition of CSK ACT labeling site harbouring VSDFGLTKEASSTQDTGKLPVK in human Huh-7 cell lysate at 1 uM by KiNativ Profiling analysis relative to control. The assay is classed as subcellular.
Assay [20] has as its target Proto-oncogene tyrosine-protein kinase Src (Homo sapiens, UniProt P12931). As to the kind of experiment: Inhibition of SRC Lys1 labeling site in human Huh-7 cell lysate at 1 uM by KiNativ Profiling analysis relative to control. The class given is subcellular.

T2 sequence (P41240 2-450 limits assumed): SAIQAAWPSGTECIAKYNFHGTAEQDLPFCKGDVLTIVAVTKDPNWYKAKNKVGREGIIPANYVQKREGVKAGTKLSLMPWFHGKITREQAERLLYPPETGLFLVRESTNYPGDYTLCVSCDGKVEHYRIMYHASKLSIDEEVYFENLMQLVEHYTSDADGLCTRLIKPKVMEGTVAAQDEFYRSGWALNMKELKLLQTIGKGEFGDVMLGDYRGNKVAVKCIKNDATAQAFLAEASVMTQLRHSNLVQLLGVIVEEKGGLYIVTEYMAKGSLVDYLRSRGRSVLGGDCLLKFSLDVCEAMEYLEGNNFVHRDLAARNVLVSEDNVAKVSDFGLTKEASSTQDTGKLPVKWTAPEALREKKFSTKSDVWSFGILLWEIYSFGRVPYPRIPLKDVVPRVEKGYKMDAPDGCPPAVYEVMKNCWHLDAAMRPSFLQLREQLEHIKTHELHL
Cyclin-dependent kinase 17 (Homo sapiens), sequence (Q00537 whole entry, looked up): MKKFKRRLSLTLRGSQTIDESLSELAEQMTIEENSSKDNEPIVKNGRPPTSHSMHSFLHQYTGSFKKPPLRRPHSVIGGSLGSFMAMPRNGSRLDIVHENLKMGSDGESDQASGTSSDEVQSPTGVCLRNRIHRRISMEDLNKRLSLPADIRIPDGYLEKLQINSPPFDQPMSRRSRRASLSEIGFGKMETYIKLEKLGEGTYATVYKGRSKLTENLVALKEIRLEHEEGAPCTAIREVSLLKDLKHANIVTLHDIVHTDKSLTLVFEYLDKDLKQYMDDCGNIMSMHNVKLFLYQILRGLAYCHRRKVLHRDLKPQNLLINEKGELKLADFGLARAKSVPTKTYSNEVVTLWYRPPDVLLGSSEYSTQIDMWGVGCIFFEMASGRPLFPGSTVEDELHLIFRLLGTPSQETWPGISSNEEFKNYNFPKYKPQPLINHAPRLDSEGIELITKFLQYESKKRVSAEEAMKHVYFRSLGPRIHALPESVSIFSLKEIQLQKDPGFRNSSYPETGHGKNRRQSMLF
Tyrosine-protein kinase ABL2, sequence (P42684 whole entry): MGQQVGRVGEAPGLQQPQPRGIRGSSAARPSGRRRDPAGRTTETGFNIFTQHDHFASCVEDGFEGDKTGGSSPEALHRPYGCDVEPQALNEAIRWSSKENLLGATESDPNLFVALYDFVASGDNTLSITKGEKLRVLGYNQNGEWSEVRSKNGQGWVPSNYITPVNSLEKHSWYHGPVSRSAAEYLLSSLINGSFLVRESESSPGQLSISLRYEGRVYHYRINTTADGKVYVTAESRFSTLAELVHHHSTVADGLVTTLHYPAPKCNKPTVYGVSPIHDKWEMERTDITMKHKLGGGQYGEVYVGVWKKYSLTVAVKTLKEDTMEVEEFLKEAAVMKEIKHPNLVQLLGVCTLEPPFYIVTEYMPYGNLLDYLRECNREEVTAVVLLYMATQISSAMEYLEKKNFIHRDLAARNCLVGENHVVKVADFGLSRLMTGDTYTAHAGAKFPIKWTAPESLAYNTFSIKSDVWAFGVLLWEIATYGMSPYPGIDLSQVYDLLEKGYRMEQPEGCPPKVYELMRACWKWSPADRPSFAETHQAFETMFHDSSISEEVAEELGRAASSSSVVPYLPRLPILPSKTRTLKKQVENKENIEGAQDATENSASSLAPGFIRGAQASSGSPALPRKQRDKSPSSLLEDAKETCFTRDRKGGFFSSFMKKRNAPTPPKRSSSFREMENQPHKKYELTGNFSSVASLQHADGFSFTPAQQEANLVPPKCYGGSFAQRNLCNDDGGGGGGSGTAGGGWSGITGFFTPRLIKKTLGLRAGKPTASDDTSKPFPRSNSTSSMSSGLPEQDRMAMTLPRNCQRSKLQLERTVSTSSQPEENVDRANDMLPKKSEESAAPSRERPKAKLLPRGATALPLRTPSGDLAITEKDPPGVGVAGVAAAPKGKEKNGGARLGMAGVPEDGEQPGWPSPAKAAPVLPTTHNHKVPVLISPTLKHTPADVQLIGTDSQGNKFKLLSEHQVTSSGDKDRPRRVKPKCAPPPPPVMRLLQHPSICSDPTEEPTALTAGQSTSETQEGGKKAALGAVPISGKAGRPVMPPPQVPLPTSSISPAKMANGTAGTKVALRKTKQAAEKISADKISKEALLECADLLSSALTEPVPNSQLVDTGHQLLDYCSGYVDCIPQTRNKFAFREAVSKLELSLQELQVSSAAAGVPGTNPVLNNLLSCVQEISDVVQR
Serine/threonine-protein kinase 38 (Homo sapiens), sequence (Q15208 2-465 limits assumed): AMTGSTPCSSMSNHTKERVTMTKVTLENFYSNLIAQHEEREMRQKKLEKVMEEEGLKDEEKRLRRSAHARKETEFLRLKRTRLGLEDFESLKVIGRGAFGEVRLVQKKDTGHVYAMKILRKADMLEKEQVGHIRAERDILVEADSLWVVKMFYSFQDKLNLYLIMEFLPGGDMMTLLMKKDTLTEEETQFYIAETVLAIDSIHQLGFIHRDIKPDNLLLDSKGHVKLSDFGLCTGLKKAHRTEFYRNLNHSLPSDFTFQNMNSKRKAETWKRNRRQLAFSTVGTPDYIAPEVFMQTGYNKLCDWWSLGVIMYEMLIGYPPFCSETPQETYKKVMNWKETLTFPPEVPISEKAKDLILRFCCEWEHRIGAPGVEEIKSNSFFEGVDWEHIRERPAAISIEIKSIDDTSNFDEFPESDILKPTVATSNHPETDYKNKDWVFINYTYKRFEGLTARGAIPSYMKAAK
Mitogen-activated protein kinase 14, sequence (Q16539 whole entry): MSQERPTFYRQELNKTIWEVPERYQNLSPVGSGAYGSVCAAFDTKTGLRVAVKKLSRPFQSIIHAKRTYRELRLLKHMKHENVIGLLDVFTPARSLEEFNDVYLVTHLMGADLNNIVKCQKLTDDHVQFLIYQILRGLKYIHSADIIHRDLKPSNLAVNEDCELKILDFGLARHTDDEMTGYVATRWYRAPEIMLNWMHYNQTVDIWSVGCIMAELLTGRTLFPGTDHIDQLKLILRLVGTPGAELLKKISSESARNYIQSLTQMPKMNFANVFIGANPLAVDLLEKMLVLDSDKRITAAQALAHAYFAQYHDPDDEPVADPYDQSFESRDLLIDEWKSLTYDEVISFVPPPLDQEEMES
Serine/threonine-protein kinase tousled-like 2 (Homo sapiens), sequence (Q86UE8 whole entry, looked up): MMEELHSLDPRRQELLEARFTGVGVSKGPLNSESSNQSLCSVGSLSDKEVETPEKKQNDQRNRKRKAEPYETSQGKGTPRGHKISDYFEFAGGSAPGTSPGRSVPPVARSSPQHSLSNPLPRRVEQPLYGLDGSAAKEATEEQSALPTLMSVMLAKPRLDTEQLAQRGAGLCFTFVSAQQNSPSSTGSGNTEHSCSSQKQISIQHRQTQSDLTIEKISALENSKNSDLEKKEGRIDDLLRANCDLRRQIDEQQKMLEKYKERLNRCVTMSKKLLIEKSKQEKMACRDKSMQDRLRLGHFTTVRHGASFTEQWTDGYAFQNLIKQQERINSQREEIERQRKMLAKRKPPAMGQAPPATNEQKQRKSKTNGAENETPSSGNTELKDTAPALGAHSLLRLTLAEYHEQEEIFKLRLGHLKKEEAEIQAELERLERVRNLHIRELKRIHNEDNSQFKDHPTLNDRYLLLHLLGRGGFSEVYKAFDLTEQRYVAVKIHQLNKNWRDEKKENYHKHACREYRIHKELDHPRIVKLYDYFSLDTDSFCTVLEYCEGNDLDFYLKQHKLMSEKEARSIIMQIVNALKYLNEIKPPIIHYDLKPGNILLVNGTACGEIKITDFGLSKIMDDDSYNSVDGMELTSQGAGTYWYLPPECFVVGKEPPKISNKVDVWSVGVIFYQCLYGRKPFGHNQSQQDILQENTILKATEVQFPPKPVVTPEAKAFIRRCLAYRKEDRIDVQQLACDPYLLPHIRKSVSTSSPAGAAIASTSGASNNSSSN
Ribosomal protein S6 kinase alpha-1 (Homo sapiens), sequence (Q15418 whole entry, the tested form may be a part): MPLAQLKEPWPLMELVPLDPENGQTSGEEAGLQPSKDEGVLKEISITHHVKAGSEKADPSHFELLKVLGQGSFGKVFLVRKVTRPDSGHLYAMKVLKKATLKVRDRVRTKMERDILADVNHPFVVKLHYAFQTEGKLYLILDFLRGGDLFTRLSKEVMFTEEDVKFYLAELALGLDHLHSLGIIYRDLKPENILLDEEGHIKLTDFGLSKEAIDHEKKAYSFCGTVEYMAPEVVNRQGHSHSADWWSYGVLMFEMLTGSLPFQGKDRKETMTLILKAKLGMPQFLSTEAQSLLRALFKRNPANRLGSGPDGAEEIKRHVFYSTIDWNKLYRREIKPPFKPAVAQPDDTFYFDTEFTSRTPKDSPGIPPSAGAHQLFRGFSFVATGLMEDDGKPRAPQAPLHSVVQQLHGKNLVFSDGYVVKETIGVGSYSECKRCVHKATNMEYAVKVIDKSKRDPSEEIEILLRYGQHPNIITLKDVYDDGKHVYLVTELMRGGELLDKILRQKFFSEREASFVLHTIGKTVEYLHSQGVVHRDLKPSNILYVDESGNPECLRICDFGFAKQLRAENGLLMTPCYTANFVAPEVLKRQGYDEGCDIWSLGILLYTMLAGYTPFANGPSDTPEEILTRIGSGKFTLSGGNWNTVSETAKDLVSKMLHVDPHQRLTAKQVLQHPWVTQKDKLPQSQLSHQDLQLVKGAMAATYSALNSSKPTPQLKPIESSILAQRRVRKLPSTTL
Calcium/calmodulin-dependent protein kinase type II subunit gamma (Homo sapiens), sequence (Q13555 whole entry, the tested form may be a part): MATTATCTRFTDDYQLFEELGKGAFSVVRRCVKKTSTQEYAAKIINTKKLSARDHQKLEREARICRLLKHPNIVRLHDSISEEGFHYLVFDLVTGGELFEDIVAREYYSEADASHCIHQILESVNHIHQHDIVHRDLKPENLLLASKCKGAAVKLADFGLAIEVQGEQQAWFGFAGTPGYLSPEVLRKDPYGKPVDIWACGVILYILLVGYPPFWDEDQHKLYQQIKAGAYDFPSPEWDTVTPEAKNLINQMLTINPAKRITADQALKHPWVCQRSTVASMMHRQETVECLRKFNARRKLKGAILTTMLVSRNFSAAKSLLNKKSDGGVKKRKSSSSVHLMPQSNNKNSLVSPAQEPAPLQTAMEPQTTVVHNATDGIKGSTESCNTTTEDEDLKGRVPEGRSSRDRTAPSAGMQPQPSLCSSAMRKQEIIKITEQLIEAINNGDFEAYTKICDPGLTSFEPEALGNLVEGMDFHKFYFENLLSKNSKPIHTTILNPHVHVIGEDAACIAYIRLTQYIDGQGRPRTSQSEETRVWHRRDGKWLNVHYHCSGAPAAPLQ

What is called IC50 is the concentration that gives 50% inhibition. A higher IC50 goes with weaker potency in that assay. For orientation: inhibition means the change of the read-out against control, counted positive when it falls. In turn, `CCN1CCN(Cc2ccc(NC(=O)c3ccc(C)c(/C=C/c4cnc5[nH]ccc5c4OC)c3)cc2C(F)(F)F)CC1` showed an IC50 at Ephrin type-B receptor 2 of 75 nM. Moreover, the inhibition was 17.1% in [1]; 31.7% in assay [2]; 48.2% in [3]; 3% in [4]; 15.3% in assay [5]; > 90% in [6]. Besides, the inhibition is 24.3% in [7]; 25.1% in assay [8]; 59.4% in assay [9]; 5.7% in assay [10]; 30.6% in assay [11]; -1.2% in [12]. Also, the inhibition in assay [13] is -8.3%; in assay [14], 37%; in [15] it was 14.5%; in [16], 3.2%; in assay [17] it was 7.1%.
For `CCN1CCN(Cc2ccc(NC(=O)c3ccc(C)c(Oc4ccnc5[nH]ccc45)c3)cc2C(F)(F)F)CC1`, 672 nM corresponded to half-maximal inhibition on Ephrin type-B receptor 2 (IC50). Also, the inhibition in assay [1] is 13.4%; in assay [2], 15.6%; in [3], 65%; in assay [4], 1.2%; in [5], 11.4%; in assay [6], 86.8%. The inhibition in [7] is 73.3%; in assay [8] it was -1.8%; in assay [9], 4.2%; in assay [10], -7.3%; in assay [11] it was 33.9%; in [12] it was 4.9%. Besides, the inhibition in assay [13] is 6.1%; in assay [14], 67%; in assay [15], 16.6%; in assay [16] it was 0.9%; in [17], -3.5%. Also, in the assay on GEN2.2, the inhibition entry is “Active”.
Consider `CNc1cc(Oc2cc(C(=O)Nc3cc(-n4cnc(C)c4)cc(C(F)(F)F)c3)ccc2C)ncn1`, for which the inhibition in assay [18] is -2.8%; in [19], 0.3%; in assay [20], -2.8%. Moreover, the inhibition entry in the assay on GEN2.2 is “inactive”.
On to `CNc1cc(Oc2cc(C(=O)Nc3cc(N4CCN(C)CC4)cc(C(F)(F)F)c3)ccc2C)ncn1`, for which the inhibition stood at 26.9% in assay [18], 7.9% in [19] and 18.1% in [20].

The record behind these values is ChEMBL document CHEMBL5696442, “Discovery of type II inhibitors of TGFβ-activated kinase 1 (TAK1) and mitogen-activated protein kinase kinase kinase kinase 2 (MAP4K2)” (J Med Chem, 2015).
